Measured values published in ChEMBL document CHEMBL3992514, “Synthesis, biological characterisation and structure activity relationships of aromatic bisamidines active against Plasmodium falciparum” (Eur J Med Chem, 2017).
pIC50: −log10 of the molar value.

Assays:
Plasmodium falciparum [1] = assay: Antiparasitic activity against drug-resistant Plasmodium falciparum Dd2 infected in erythrocytes assessed as growth inhibition after 48 hrs by [3H]-hypoxanthine incorporation assay; format: functional, cell-based
Plasmodium falciparum [2] = assay: Antiparasitic activity against drug-sensitive Plasmodium falciparum 3D7 infected in erythrocytes assessed as growth inhibition after 48 hrs by SYBR green 1 dye-based flow cytometry; format: functional, cell-based; conditions: 3D7, 48 h
HEK293 = assay: Cytotoxicity against HEK293 cells assessed as decrease in cell viability after 24 hrs by Alamar blue assay; format: ADME, cell-based; conditions: Homo sapiens, HEK293, 24 h
[3] = Selectivity index, ratio of IC50 for HEK293 cells to IC50 for drug-resistant Plasmodium falciparum Dd2 infected in erythrocytes; conditions: human
[4] = Selectivity index, ratio of IC50 for HEK293 cells to IC50 for drug-sensitive Plasmodium falciparum 3D7 infected in erythrocytes; conditions: human
Plasmodium vivax = assay: Antimalarial activity against hypnozoite-stage Plasmodium vivax in infected patient assessed as cure rate at 100 mg, po bid administered for 5 days measured every 12 hrs up to day 7, and on day 10, 14, 21, and 28 by Giemsa staining-based assay relative to control; format: functional
Plasmodium falciparum [5] = assay: Antimalarial activity against Plasmodium falciparum in infected patient assessed as cure rate at 100 mg, po bid administered for 5 days measured every 12 hrs up to day 7, and on day 10, 14, 21, and 28 by Giemsa staining-based assay relative to control; format: functional
[6] = Cmax in Sprague-Dawley albino rat at 1 mg/kg, po; format: ADME, organism-based; parameters: dose 1 mg/kg, route oral; conditions: in vivo
[7] = Half life in Sprague-Dawley albino rat at 1 mg/kg, po; format: ADME, organism-based; conditions: in vivo
[8] = Oral bioavailability in Sprague-Dawley albino rat at 1 mg/kg; format: ADME, organism-based; conditions: in vivo
[9] = Cytotoxicity against HEK293 cells assessed as cell viability at 50 uM after 24 hrs by Alamar blue assay relative to control; format: cell-based; conditions: human, read-out: Activity
How it was run: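 HEK293 cells kept in DMEM with 10% FCS and 5 mM glutamine at 37 °C, 5% CO2; seeded at 1.5 × 10^3 cells per well, compound added immediately at 50 µM. After 24 h AlamarBlue added, incubated a further 21 h; resorufin fluorescence read at Ex 560/Em 590 nm. Triplicates over three independent experiments.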

[10] = Cmax in Swiss Webster mouse at 30 mg/kg, po; format: ADME, organism-based; parameters: dose 30 mg/kg, route oral; conditions: in vivo
[11] = Half life in Swiss Webster mouse at 30 mg/kg, po; format: ADME, organism-based; conditions: in vivo
[12] = Oral bioavailability in Swiss Webster mouse at 30 mg/kg; format: ADME, organism-based; conditions: in vivo
Giardia intestinalis = assay: Antiparasitic activity against Giardia lamblia; format: functional; conditions: Giardia duodenalis
Leishmania sp. = assay: Antiparasitic activity against Leishmania spp.; format: functional

Structure (SMILES)	pIC50 (Plasmodium falciparum [1])	pIC50 (Plasmodium falciparum [2])	pIC50 (HEK293)	selectivity ratio [3]	selectivity ratio [4]	other results
N=C(N)c1ccc(-c2cc(CC(=O)N3CCN(C(c4ccccc4)c4ccccc4)CC3)c(-c3ccc(C(=N)N)cc3)o2)cc1	5.27	5.84	< 4.30	> 10	> 35	
Cc1c(-c2ccc(C(=N)NO)cc2)oc(-c2ccc(C(=N)NO)cc2)c1C	5.15	< 6.00	< 4.30	> 10		
COCc1c(-c2ccc(C(=N)N)cc2)oc(-c2ccc(C(=N)N)cc2)c1COC	6.05	5.98	< 4.30	> 56	> 48	
N=C(N)c1ccc(-c2cc(CC(=O)N3CCCCC3)c(-c3ccc(C(=N)N)cc3)o2)cc1		5.29	< 4.30		> 9	
Cc1c(-c2ccc(C(=N)NC(C)C)cc2)oc(-c2ccc(C(=N)NC(C)C)cc2)c1C	7.05	7.42	3.51	3430	8130	
CONC(=N)c1ccc(-c2ccc(-c3ccc(C(=N)NOC)cc3)o2)cc1 [PAFURAMIDINE]						Activity (Plasmodium vivax): >95%; Activity (Plasmodium falciparum [5]): >95%
CCOC(=O)Cc1cc(-c2ccc(C(=N)N)cc2)oc1-c1ccc(C(=N)N)cc1	6.07	6.66	3.63	270	1060	
N=C(N)c1ccc(-c2cc(CC(=O)N3CCN(C(=O)c4ccccc4)CC3)c(-c3ccc(C(=N)N)cc3)o2)cc1	< 5.00	< 5.00	< 4.30			
CCCOCc1c(-c2ccc(C(=N)N)cc2)oc(-c2ccc(C(=N)N)cc2)c1COCCC	6.51	6.41	< 4.30	> 128	> 161	
N=C(N)c1ccc(NC(=NCCN2CCCCC2)Nc2ccc(C(=N)N)cc2)cc1	< 5.00	< 5.00	< 4.30			
N=C(N)c1ccc(NC(=NCCc2ccccc2)Nc2ccc(C(=N)N)cc2)cc1	< 5.00	< 5.00	< 4.30			
N=C(N)c1ccc(-c2cc(CC(=O)N3CCN(C(c4ccc(F)cc4)c4ccc(F)cc4)CC3)c(-c3ccc(C(=N)N)cc3)o2)cc1	5.18	5.77	< 4.30	> 8	> 30	
COCc1c(-c2ccc(C(=N)N)cc2)oc(-c2ccc(C(=N)N)cc2)c1Cl	7.05	6.80	3.68	2320	1310	
N=C(N)c1ccc(NC(=O)Nc2ccc(C(=N)N)cc2)cc1	6.68	7.34	3.58		5780	
CN(C)CCCCNC(=O)Cc1cc(-c2ccc(C(=N)N)cc2)oc1-c1ccc(C(=N)N)cc1	< 5.00	< 5.00	< 4.30			
CCN(CC)CCNC(=O)Cc1cc(-c2ccc(C(=N)N)cc2)oc1-c1ccc(C(=N)N)cc1	< 5.00	< 5.00	< 4.30			
CN1CCN(CCNC(=O)Cc2cc(-c3ccc(C(=N)N)cc3)oc2-c2ccc(C(=N)N)cc2)CC1		< 5.00	< 4.30			
CN(C)CCCNC(=O)Cc1cc(-c2ccc(C(=N)N)cc2)oc1-c1ccc(C(=N)N)cc1	< 5.00	< 5.00	< 4.30			
Cc1c(-c2ccc(C(=N)NCC(C)C)cc2)oc(-c2ccc(C(=N)NCC(C)C)cc2)c1C	6.82	7.42	4.48	220	870	
N=C(N)c1ccc(-c2cc(CC(=O)NCCN3CCCCC3)c(-c3ccc(C(=N)N)cc3)o2)cc1	< 5.00	< 5.00	< 4.30			
N=C(N)c1ccc(-c2cc(CC(=O)NCC3CCCCC3)c(-c3ccc(C(=N)N)cc3)o2)cc1	5.62		< 4.30	> 20		
CN(C)CCNC(=O)Cc1cc(-c2ccc(C(=N)N)cc2)oc1-c1ccc(C(=N)N)cc1	< 5.00	< 5.00	< 4.30			
CONC(=N)c1ccc(-c2oc(-c3ccc(C(=N)NOC)cc3)c(C)c2C)cc1	4.97	< 6.00	< 4.30	> 5		

Structure (SMILES)	pIC50 (Plasmodium falciparum [1])	pIC50 (Plasmodium falciparum [2])	pIC50 (HEK293)	selectivity ratio [3]	selectivity ratio [4]	other results
CN(C)C(=O)Cc1cc(-c2ccc(C(=N)N)cc2)oc1-c1ccc(C(=N)N)cc1	5.42	5.24	< 4.30	> 13	> 8	
CO/N=[14C](/N)c1ccc(-c2ccc(-c3ccc(/[14C](N)=N\OC)cc3)o2)cc1						Cmax [6]: 26.1 ng/mL; half-life [7]: 0.9 h; bioavailability [8]: 11%
N=C(N)c1ccc(-c2cc(CC(=O)N3CCN(CCO)CC3)c(-c3ccc(C(=N)N)cc3)o2)cc1	< 5.00	< 5.00	< 4.30			
CSCCNC(=O)Cc1cc(-c2ccc(C(=N)N)cc2)oc1-c1ccc(C(=N)N)cc1	5.26	5.22	< 4.30	> 10	> 8	
CN(C)CCN=C(Nc1ccc(C(=N)N)cc1)Nc1ccc(C(=N)N)cc1	< 5.00	< 5.00	< 4.30			
CN1CCN(C(=O)Cc2cc(-c3ccc(C(=N)N)cc3)oc2-c2ccc(C(=N)N)cc2)CC1	< 5.00	< 5.00	< 4.30			
N=C(N)c1ccc(-c2cc(CC(=O)NCCC(c3ccccc3)c3ccccc3)c(-c3ccc(C(=N)N)cc3)o2)cc1	5.83	5.85	< 4.30	> 34	> 36	
CNC(=O)Cc1cc(-c2ccc(C(=N)N)cc2)oc1-c1ccc(C(=N)N)cc1	5.51	5.27	< 4.30	> 16	> 9	
N=C(N)c1ccc(-c2cc(CC(=O)NCCN3CCOCC3)c(-c3ccc(C(=N)N)cc3)o2)cc1	< 5.00	< 5.00	< 4.30			
N=C(N)c1ccc(-c2cc(CC(=O)NCC(c3ccccc3)c3ccccc3)c(-c3ccc(C(=N)N)cc3)o2)cc1	5.84	5.86	< 4.30	> 35	> 36	
CCCOCc1c(-c2ccc(C(=N)N)cc2)oc(-c2ccc(C(=N)N)cc2)c1Cl	6.85	7.05				viability at 24 h, 50 µM [9]: 1%
Cc1c(-c2ccc(C(=N)N)cc2)oc(-c2ccc(C(=N)N)cc2)c1C	7.22	7.48	4.13	1230	2240	
CCN(CC)CCN=C(Nc1ccc(C(=N)N)cc1)Nc1ccc(C(=N)N)cc1	< 5.00	< 5.00	< 4.30			
CSCCCNC(=O)Cc1cc(-c2ccc(C(=N)N)cc2)oc1-c1ccc(C(=N)N)cc1	5.27	5.18	< 4.30	> 10	> 7	
CC(C)OCc1c(-c2ccc(C(=N)N)cc2)oc(-c2ccc(C(=N)N)cc2)c1COC(C)C	5.92	5.97	< 4.30	> 42	> 46	
N=C(N)c1ccc(-c2cc(CC(=O)NCCCO)c(-c3ccc(C(=N)N)cc3)o2)cc1	4.65	< 5.00	< 4.30	> 3		
N=C(N)c1ccc(-c2cc(CC(=O)N3CCOCC3)c(-c3ccc(C(=N)N)cc3)o2)cc1	< 5.00	< 5.00	< 4.30			
N=C(N)c1ccc(-c2cc(CC(=O)N3CCN(c4ncccn4)CC3)c(-c3ccc(C(=N)N)cc3)o2)cc1	4.76	5.12	< 4.30	> 3	> 7	
N=C(N)c1ccc(-c2cc(CC(=O)NCCCc3ccccc3)c(-c3ccc(C(=N)N)cc3)o2)cc1	5.78	6.11	< 4.30	> 30	> 65	
N=C(N)c1ccc(-c2ccc(-c3ccc(C(=N)N)cc3)o2)cc1 [FURAMIDINE]	7.30	7.96	3.75			Cmax [10]: 8 nM; half-life [11]: 107 h; bioavailability [12]: 0.2%; pIC50 (Giardia intestinalis): 6.70; pIC50 (Leishmania sp.): 5.55
CCNC(=N)c1ccc(-c2oc(-c3ccc(C(=N)NCC)cc3)c(C)c2C)cc1	7.52	7.70	4.48	1110	1660	
N=C(N)c1ccc(-c2cc(CC(=O)NCCc3ccccc3)c(-c3ccc(C(=N)N)cc3)o2)cc1	5.92	5.93	< 4.30	> 42	> 42	
CCOCc1c(-c2ccc(C(=N)N)cc2)oc(-c2ccc(C(=N)N)cc2)c1COCC	6.07	5.92	< 4.30	> 59	> 42	
